Results on 15 molecules are retold here after ChEMBL document CHEMBL2417401, “Evaluation of steroidal amines as lipid raft modulators and potential anti-influenza agents” (Bioorg Med Chem Lett, 2013).

For data set [1], the system named is Influenza A virus. The data set is described as follows: Antiviral activity against Influenza A/PR8/34 (H1N1) virus infected in MDCK2 cells assessed as inhibition of virus budding by ELISA relative to control. Type of data set: functional, A/Puerto Rico/8/1934(H1N1), MDCK-II. A digest of the protocol:
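Infected MDCKII cells biotinylated 6 h post-infection; excess biotin quenched, and virus budded over the next hour harvested. Biotinylated particles captured on streptavidin-coated plates and detected by ELISA. Result relative to DMSO solvent control (100%).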
In general terms: In an ELISA, binding on a coated surface is turned into a signal by an enzyme label.

Data set [2] has as its system Influenza A virus. In words: Antiviral activity against Influenza A/PR8/34 (H1N1) virus infected in MDCK2 cells assessed as raft modulation using N-terminally sterol-linked peptide as tracer relative to control. Type of data set: functional, A/Puerto Rico/8/1934(H1N1), MDCK-II. Further details: concentration or dose not given beside the values. An outline of the steps: (§1)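 Raft liposomes (mol %: cholesterol 35, sphingomyelin 10.5, ganglioside M1 3.5, phosphatidylcholine 25.5, phosphatidylserine 25.5). Tracer is perylene or an N-terminally sterol-linked peptide inserted in the outer leaflet. Liposome/buffer partitioning is read by fluorescence; P is approximated as the membrane/aqueous tracer ratio. Disrafting % = 100×{1−P_steroid/P_DMSO}; augmentation % = −100×{1−P_DMSO/P_steroid}.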

Data set [3] in a line: Therapeutic index, ratio of MTD for MDCK2 cells to IC50 for Influenza A/PR8/34 (H1N1) virus. In kind it is cell-based. As to conditions: dog, read-out: TI. An outline of the steps: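 TI = MTC/IC50. IC50 comes from a focus reduction cell ELISA (anti-NP antibody HB65) in MDCKII cells, which were pre-incubated 5 min with serially diluted compound and then infected with serially diluted A/PR8/34. IC50 was obtained by regression where a dose-effect relation was seen; assays were run at least twice.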

Data set [4] in a line: Cytotoxicity against MDCK2 cells assessed as maximum tolerated concentration by lactate dehydrogenase release assay. In kind it is cell-based, Canis lupus familiaris, MDCK-II. As to conditions: dog, read-out: MTD. A digest of the protocol:
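Maximum tolerated concentration in MDCKII cells from LDH release, determined under focus reduction assay conditions.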

Data set [5] relates to Influenza A virus. In words: Antiviral activity against Influenza A/PR8/34 (H1N1) virus infected in MDCK2 cells assessed as raft modulation using perylene as tracer relative to control. Set-up: concentration or dose not given beside the values. Type of data set: functional, A/Puerto Rico/8/1934(H1N1), MDCK-II. A digest of the protocol: as §1
Data set [6] relates to Influenza A virus. The data set is described as follows: Antiviral activity against Influenza A/PR8/34 (H1N1) virus infected in MDCK2 cells assessed as inhibition of virus reproduction by ELISA. In kind it is functional, organism-based. Conditions: A/Puerto Rico/8/1934(H1N1), MDCK-II.
The test system of data set [7] is Influenza A virus. The data set is described as follows: Antiviral activity against Influenza A/PR8/34 (H1N1) virus infected in MDCK2 cells assessed as inactivation of virus by virucidal assay relative to control. Further details: concentration or dose not given beside the values. Type of data set: functional, A/Puerto Rico/8/1934(H1N1), MDCK-II. A digest of the protocol: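 Influenza A/PR8/34 (H1N1) incubated with compound for 30 min, then titrated by focus reduction assay (cell ELISA in MDCKII cells with anti-nucleoprotein antibody HB65). Activity expressed relative to DMSO solvent control set at 100%.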

The structures appear in SMILES notation. Bounds are passed on as bounds.

Usually IC50 stands for the concentration that inhibits the measured activity by half. One may read the IC90 as the concentration at which the effect reaches the 90% level. Turning to `CC(C)CCC[C@@H](C)[C@H]1CC[C@H]2[C@@H]3CC[C@H]4C[C@H](N)CC[C@]4(C)[C@H]3CC[C@]12C`, the “inhibition (INH)” value with Influenza A virus [1] came to 79.9%. Further, the results for the Activity with Influenza A virus [2], in the data set on Influenza A virus [5] and in the data set with Influenza A virus [7] were 56.3%, -72.8% and 28.5%, respectively. For the same molecule, in data set [3], the selectivity ratio worked out at 7.9. The MNTC in data set [4] is 15 µM. In the data set on Influenza A virus [6], the IC50 was determined as 1.9 µM. For the same molecule, the IC90 with Influenza A virus [6] was at least 15 µM.
Regarding `CC(C)CCC[C@@H](C)[C@H]1CC[C@H]2[C@@H]3CC[C@@]4(O)[C@H](O)C(=O)CC[C@]4(C)[C@H]3CC[C@]12C`, in the data set on Influenza A virus [6], the IC50 was found to be 16 µM.
Consider `CC(C)CCC[C@@H](C)[C@H]1CC[C@H]2[C@@H]3CC[C@H]4C[C@@H](N(C)C)CC[C@]4(C)[C@H]3CC[C@]12C`, for which the “inhibition (INH)” value in the data set on Influenza A virus [1] is reported as 42.8%. In addition, the Activity with Influenza A virus [2] is given as 15.6%; in the data set with Influenza A virus [5], 15.5%; in the data set with Influenza A virus [7] it was 0%. In addition, the selectivity ratio in data set [3] was determined as 4.1. Besides, the MNTC in data set [4] came to 15 µM. For the same molecule, the IC50 in the data set on Influenza A virus [6] came out at 3.7 µM. Further, in the data set with Influenza A virus [6], the IC90 was at least 15 µM.
Regarding `CC(C)CCC[C@@H](C)[C@H]1CC[C@H]2[C@@H]3CC[C@H]4C[C@@H]([N+](C)(C)C)CC[C@]4(C)[C@H]3CC[C@]12C.[I-]`, the “inhibition (INH)” value in the data set with Influenza A virus [1] came to 94.4%. Also, the Activity in the data set on Influenza A virus [2] stood at 83.5%; in the data set with Influenza A virus [5], 90.3%; in the data set with Influenza A virus [7] it was 16%. In addition, the selectivity ratio in data set [3] was 3.6. Moreover, the MNTC in data set [4] was determined as 12.5 µM. Further, the IC50 in the data set on Influenza A virus [6] worked out at 3.5 µM. In addition, the IC90 with Influenza A virus [6] was at least 12.5 µM.
Consider `CC(C)CCC[C@@H](C)[C@H]1CC[C@H]2[C@@H]3CC=C4C[C@@H](N)CC[C@]4(C)[C@H]3CC[C@]12C`, for which, in the data set on Influenza A virus [1], the “inhibition (INH)” value was 50.9%. The values for the Activity with Influenza A virus [2], in the data set with Influenza A virus [5] and in the data set on Influenza A virus [7] were 78.8%, 83.2% and 63.4%, respectively. For the same molecule, the selectivity ratio in data set [3] came out at 2.9. In data set [4], the MNTC stood at 25 µM. Besides, the IC50 in the data set on Influenza A virus [6] came to 8.6 µM. Further, the IC90 in the data set on Influenza A virus [6] was determined as 11.4 µM.
With `CC(C)CCC[C@@H](C)[C@H]1CC[C@H]2[C@@H]3CC[C@H]4C[C@H](O)[C@@H](N)C[C@]4(C)[C@H]3CC[C@]12C`, the “inhibition (INH)” value in the data set with Influenza A virus [1] is 53%. Moreover, the figures for the Activity in the data set on Influenza A virus [2], in the data set on Influenza A virus [5] and in the data set on Influenza A virus [7] were 32.3%, 26.5% and 75.5%, respectively. Also, the selectivity ratio in data set [3] stood at 16. In data set [4], the MNTC amounted to 75 µM. Moreover, the IC50 with Influenza A virus [6] stood at 4.7 µM. Moreover, in the data set with Influenza A virus [6], the IC90 worked out at 62 µM.
Consider `CC(C)CCC[C@@H](C)[C@H]1CC[C@H]2[C@@H]3CC[C@H]4C[C@@H](CN)CC[C@]4(C)[C@H]3CC[C@]12C`, for which, in the data set on Influenza A virus [1], the “inhibition (INH)” value is on record as 30.7%. Besides, the Activity is -39.3% in the data set with Influenza A virus [2], -66.6% with Influenza A virus [5] and 90.3% in the data set with Influenza A virus [7]. Further, the selectivity ratio in data set [3] worked out at 9.4. Also, in data set [4], the MNTC was 37.5 µM. Also, the IC50 in the data set with Influenza A virus [6] stood at 4 µM. Further, the IC90 in the data set on Influenza A virus [6] stood at 11.6 µM.
With `CC(C)CCC[C@@H](C)[C@H]1CC[C@H]2[C@@H]3CC[C@H]4C[C@H](CN)CC[C@]4(C)[C@H]3CC[C@]12C`, the “inhibition (INH)” value with Influenza A virus [1] was 12.7%. The Activity in the data set with Influenza A virus [2] is listed as -39.6%; in the data set on Influenza A virus [5] it was -60.3%; in the data set on Influenza A virus [7] it was 50.9%. Besides, the selectivity ratio in data set [3] was found to be 10.1. Moreover, the MNTC in data set [4] came to 37.5 µM. Also, the IC50 in the data set on Influenza A virus [6] was 3.7 µM. Besides, in the data set with Influenza A virus [6], the IC90 stood at 7.7 µM.
On to `CC(C)CCC[C@@H](C)[C@H]1CC[C@H]2[C@@H]3CC[C@H]4C[C@](O)(CN)CC[C@]4(C)[C@H]3CC[C@]12C`, for which the “inhibition (INH)” value in the data set with Influenza A virus [1] worked out at 41%. The Activity in the data set with Influenza A virus [2] is 15.6%; in the data set with Influenza A virus [5], -41.5%; in the data set on Influenza A virus [7] it was 64.2%. In data set [3], the selectivity ratio came out at 10.9. Moreover, the MNTC in data set [4] is 25 µM. Further, in the data set with Influenza A virus [6], the IC50 came out at 2.3 µM. Also, in the data set with Influenza A virus [6], the IC90 amounted to 21.5 µM.
For the molecule `CC(C)CCC[C@@H](C)[C@H]1CC[C@H]2[C@@H]3CC[C@H]4C[C@@H](CCN)CC[C@]4(C)[C@H]3CC[C@]12C`, in the data set on Influenza A virus [1], the “inhibition (INH)” value worked out at 65%. Further, the Activity with Influenza A virus [2] was 31.2%; with Influenza A virus [5], -38.2%; with Influenza A virus [7], 132%. The selectivity ratio in data set [3] stood at 23.8. Moreover, the MNTC in data set [4] was 50 µM. For the same molecule, the IC50 in the data set with Influenza A virus [6] is 2.1 µM. Besides, in the data set with Influenza A virus [6], the IC90 worked out at 13.4 µM.
For `CC(C)CCC[C@@H](C)[C@H]1CC[C@H]2[C@@H]3CC[C@H]4CCNCC[C@]4(C)[C@H]3CC[C@]12C`, the “inhibition (INH)” value in the data set with Influenza A virus [1] is listed as 61.8%. Further, in data set [3], the selectivity ratio came out at 3.8. In addition, the MNTC in data set [4] worked out at 12.5 µM. Moreover, in the data set with Influenza A virus [6], the IC50 was found to be 3.3 µM and the IC90 was determined as 9.7 µM. Besides, the Activity in the data set with Influenza A virus [7] turned out to be 44.1%.
Turning to `CC(C)CCC[C@@H](C)[C@H]1CC[C@H]2[C@@H]3CC[C@H]4NCCC[C@]4(C)[C@H]3CC[C@]12C`, the “inhibition (INH)” value with Influenza A virus [1] amounted to 20.4%. Further, the Activity with Influenza A virus [2] is reported as 36.1%; with Influenza A virus [5], 2.8%; in the data set with Influenza A virus [7] it was 0%. In addition, the selectivity ratio in data set [3] was 2.5. Further, in data set [4], the MNTC was 15 µM. The IC50 with Influenza A virus [6] was 5.9 µM.
With `CC(C)CCC[C@@H](C)[C@H]1CC[C@H]2[C@@H]3CC[C@@]4(O)[C@H](O)[C@@H](O)CC[C@]4(C)[C@H]3CC[C@]12C`, in the data set with Influenza A virus [1], the “inhibition (INH)” value was found to be 39.4%. The Activity is listed as -36.5% in the data set with Influenza A virus [2], -65.2% with Influenza A virus [5] and 76.7% in the data set with Influenza A virus [7]. Further, the selectivity ratio in data set [3] came to 0.9. Also, the MNTC in data set [4] worked out at 15 µM. The IC50 in the data set with Influenza A virus [6] was 16.1 µM.
In the case of `CN[C@H]1CC[C@@]2(C)[C@@H](CC[C@@H]3[C@@H]2CC[C@]2(C)[C@@H]([C@H](C)CCCC(C)C)CC[C@@H]32)C1`, the “inhibition (INH)” value with Influenza A virus [1] is recorded as 33.8%. Moreover, the values for the Activity in the data set with Influenza A virus [2], in the data set with Influenza A virus [5] and with Influenza A virus [7] were -7%, -50.5% and 0%, respectively. Also, the selectivity ratio in data set [3] is 7.6. Further, in data set [4], the MNTC came out at 25 µM. In addition, the IC50 with Influenza A virus [6] amounted to 3.3 µM. The IC90 in the data set with Influenza A virus [6] was found to be 17.5 µM.
Consider `CC(C)CCCC(C)C1CCC2C3CCC4CC(N)CCC4(C)C3CCC12C` (centres undefined), for which, in the data set with Influenza A virus [1], the “inhibition (INH)” value is 51.8%. In addition, the Activity in the data set with Influenza A virus [2] is listed as -7.1%; in the data set on Influenza A virus [5], -42.4%; in the data set on Influenza A virus [7], 47.8%. Moreover, the selectivity ratio in data set [3] is 8.8. Also, the MNTC in data set [4] came to 15 µM. Further, in the data set on Influenza A virus [6], the IC50 came out at 1.7 µM. For the same molecule, in the data set on Influenza A virus [6], the IC90 turned out to be 9 µM.
